Measurements as given in ChEMBL document CHEMBL1140035, “4"-Benzoylureido-TSAO derivatives as potent and selective non-nucleoside HCMV inhibitors. Structure-activity relationship and mechanism of antiviral action” (J Med Chem, 2008).
Values after ≈ are worked out from the molar mass of the structure shown. Active and inactive are the calls of the source. The rule behind the calls is not given here.

Experiments:
[1] = test system: Human betaherpesvirus 5; test: Antiviral activity against acyclovir-resistant HCMV with DNA polymerase mutant in HEL cells assessed as reduction of virus-induced cytopathogenicity; format: functional, organism-based; conditions: Human betaherpesvirus 5, HEL
In short: (§1)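 Resistant mutants raised in vitro by serial passage of HCMV AD-169 under rising drug concentrations. Confluent HEL fibroblasts infected at 100 PFU/well for 2 h, then the inoculum was removed. Cells were kept with serial compound concentrations in duplicate for 7 days at 37 °C. After ethanol fixation, cytopathicity was scored microscopically. EC50 is the concentration halving virus-induced cytopathicity.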

[2] = test system: Human betaherpesvirus 5; test: Antiviral activity against foscarnet-resistant HCMV with DNA polymerase mutant in HEL cells assessed as reduction of virus-induced cytopathogenicity; format: functional, organism-based; conditions: Human betaherpesvirus 5, HEL; in short: as §1
[3] = test system: Human betaherpesvirus 5; test: Antiviral activity against (S)-3-hydroxy-2-phosphonomethoxypropyl cytosine-resistant HCMV with DNA polymerase mutant in HEL cells assessed as reduction of virus-induced cytopathogenicity; format: functional, organism-based; conditions: Human betaherpesvirus 5, HEL; in short: as §1
[4] = test system: Human betaherpesvirus 5; test: Antiviral activity against HCMV 521 with […] and DNA polymerase mutation in HEL cells assessed as reduction of virus-induced cytopathogenicity; format: functional, organism-based; conditions: Human betaherpesvirus 5, HEL
In short: (§2)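 Drug-resistant HCMV clinical isolates from immunocompromised patients, carrying UL97 and/or DNA polymerase mutations. Confluent HEL fibroblasts infected at 100 PFU/well for 2 h, then residual virus was removed. Medium with serial compound concentrations added in duplicate for 7 days at 37 °C. After ethanol fixation, cytopathicity was scored microscopically. EC50 is the concentration reducing cytopathicity by 50%.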

[5] = test system: Human betaherpesvirus 5; test: Antiviral activity against ganciclovir-resistant HCMV with DNA polymerase mutant in HEL cells assessed as reduction of virus-induced cytopathogenicity; format: functional, organism-based; conditions: Human betaherpesvirus 5, HEL; in short: as §1
[6] = test system: Human betaherpesvirus 5; test: Antiviral activity against (S)-3-hydroxy-2-phosphonomethoxypropyl adenine-resistant HCMV with DNA polymerase mutant in HEL cells assessed as reduction of virus-induced cytopathogenicity; format: functional, organism-based; conditions: Human betaherpesvirus 5, HEL; in short: as §1
[7] = test system: Human betaherpesvirus 5; test: Antiviral activity against HCMV 530 with […] and DNA polymerase mutation in HEL cells assessed as reduction of virus-induced cytopathogenicity; format: functional, organism-based; conditions: Human betaherpesvirus 5, HEL; in short: as §2
[8] = test system: Human betaherpesvirus 5; test: Antiviral activity against HCMV 6 with […] mutation in HEL cells assessed as reduction of virus-induced cytopathogenicity; format: functional, organism-based; conditions: Human betaherpesvirus 5, HEL; in short: as §2
[9] = test system: Human betaherpesvirus 5; test: Antiviral activity against HCMV AD169 in HEL cells assessed as reduction of virus-induced cytopathogenicity after 7 days; format: functional, organism-based; conditions: Human betaherpesvirus 5, AD169, HEL, 168 h
In short: (§3)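 Confluent HEL fibroblasts were infected with strain AD-169 or Davis at 100 PFU/well. After 2 h, residual virus was removed and medium with serial compound concentrations was added, in duplicate. Plates were held 7 days at 37 °C, fixed with ethanol, and scored microscopically for virus-induced cytopathicity. EC50 is the concentration reducing cytopathicity by 50%.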

[10] = Cytotoxicity against HEL cells assessed as alteration in cell morphology after 3 days; format: cell-based; conditions: human
In short: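 Minimum cytotoxic concentration: the lowest compound concentration causing a microscopically detectable alteration of HEL cell morphology.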

[11] = Cytotoxicity against HEL cells assessed as reduction in cell growth after 3 days; format: cell-based; conditions: human
In short: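 HEL cells were seeded at 5 × 10³ cells/well and allowed to proliferate for 24 h. Compound-containing medium was then added at several concentrations for 3 days at 37 °C. Cells were counted with a Coulter counter. CC50, the concentration reducing cell growth by 50% versus untreated controls, was read from plots of cell number (% of control) against concentration.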

[12] = test system: Human betaherpesvirus 5; test: Antiviral activity against HCMV Davis in HEL cells assessed as reduction of virus-induced cytopathogenicity after 7 days; format: functional, organism-based; conditions: Human betaherpesvirus 5, Davis, 168 h; in short: as §3
[13] = test system: Human betaherpesvirus 5; test: Antiviral activity against HCMV in HEL cells assessed as reduction of virus-induced cytopathogenicity administered at 56 hrs post infection; format: functional, organism-based
In short: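 Time-of-addition: confluent HEL cultures were infected with about 100 PFU/well of HCMV Davis. Compound dilutions were added at 0 h or at later time points post infection, with one plate set per time point. Seven days after infection, plates were ethanol-fixed and Giemsa-stained. Antiviral effect was scored microscopically and EC50 calculated.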

[14] = test system: Murid betaherpesvirus 1; test: Antiviral activity against MCMV in mouse C127I cells assessed as reduction of virus-induced cytopathogenicity after 7 days; format: functional, organism-based; conditions: Murid betaherpesvirus 1, C127I, 168 h
In short: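 MCMV Smith strain on confluent C127I cells, run as the HCMV assay: 100 PFU/well for 2 h, inoculum removed, then serial compound concentrations in duplicate for 7 days at 37 °C. Cytopathicity was scored microscopically after ethanol fixation. EC50 is the concentration reducing virus-induced cytopathicity by 50%.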

[15] = test system: Human betaherpesvirus 5; test: Inhibition of immediate early antigen expression in HCMV Davis in HEL cells at 48 hrs post infection by flow cytometry; format: functional, organism-based
In short: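 HEL cells were infected with HCMV Davis, with compound dilutions added at infection and incubation at 37 °C. Cells were acetone-fixed at 4 °C, resuspended in PBS with 5% gelatin, and stained at 37 °C with a mAb against IE proteins 1 and 2. A fluorescein-labelled rabbit anti-mouse IgG was applied for 30 min, cells were fixed in 0.5% formaldehyde and analysed by flow cytometry. Background fluorescence of uninfected cells was subtracted.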

[16] = test system: Human alphaherpesvirus 2; test: Antiviral activity against HSV2; format: functional, organism-based
[17] = test system: Vaccinia virus; test: Antiviral activity against vaccinia virus; format: functional, organism-based; conditions: Orthopoxvirus vaccinia
[18] = test system: Human alphaherpesvirus 3; test: Antiviral activity against thymidine-kinase deficient VZV in HEL cells after 5 days by plaque reduction assay; format: functional, organism-based; conditions: Human alphaherpesvirus 3, HEL, 120 h
In short: (§4)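 Plaque reduction on confluent HEL monolayers infected with 20 PFU/well of cell-associated VZV. After 2 h, inoculum was replaced by compound dilutions in duplicate, with infected-untreated controls. After 5 days, cells were fixed and Giemsa-stained and plaques counted. EC50 is the concentration reducing plaque formation by 50% versus untreated control.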

[19] = test system: Human alphaherpesvirus 3; test: Antiviral activity against wild-type VZV in HEL cells after 5 days by plaque reduction assay; format: functional, organism-based; conditions: Human alphaherpesvirus 3, HEL, 120 h; in short: as §4
[20] = test system: Human alphaherpesvirus 1; test: Antiviral activity against HSV1; format: functional, organism-based

Compound | EC50 [1] [µg/mL] | EC50 [2] [µg/mL] | EC50 [3] [µg/mL] | EC50 [4] [µg/mL] | EC50 [5] [µg/mL] | EC50 [6] [µg/mL] | EC50 [7] [µg/mL] | EC50 [8] [µg/mL] | EC50 [9] [µM] | MCC at 72 h [10] [µM] | CC50 at 72 h [11] [µM] | EC50 [12] [µM] | Activity [13] | EC50 [14] [µM] | Activity [15] | Activity [16] | Activity [17] | EC50 [18] [µM] | EC50 [19] [µM] | Activity [20]
Nc1ncnc2c1ncn2CCOCP(=O)(O)O [ADEFOVIR] | 137 (≈ 501 µM) | 128 (≈ 469 µM) | 18 (≈ 65.9 µM) | 20 (≈ 73.2 µM) | 5.8 (≈ 21.2 µM) | 9.1 (≈ 33.3 µM) | 42 (≈ 154 µM) | 90 (≈ 329 µM) |  |  |  |  |  |  |  |  |  |  |  | 
Cc1cn([C@@H]2O[C@H](CO[Si](C)(C)C(C)(C)C)[C@@]3(OS(=O)(=O)C=C3NC(=O)NCc3ccccc3)[C@H]2O[Si](C)(C)C(C)(C)C)c(=O)n(C)c1=O |  |  |  |  |  |  |  |  | 1.3 | 4 | 4.1 | 1.1 |  |  |  |  |  |  |  | 
Nc1ccn(C[C@@H](CO)OCP(=O)(O)O)c(=O)n1.O.O [CIDOFOVIR] | 0.069 | 0.1 | 2.2 | 0.79 | 0.59 | 3.1 | 0.62 | 0.49 |  |  |  |  |  |  |  |  |  |  |  | 
Nc1nc2c(ncn2COC(CO)CO)c(=O)[nH]1 [GANCICLOVIR] | 0.54 (≈ 2.12 µM) | 1.5 (≈ 5.88 µM) | 4.9 (≈ 19.2 µM) | 6 (≈ 23.5 µM) | 7.6 (≈ 29.8 µM) | 9.1 (≈ 35.7 µM) | 6.2 (≈ 24.3 µM) | 9.4 (≈ 36.8 µM) |  |  |  |  |  |  |  |  |  |  |  | 
Cc1cn([C@@H]2O[C@H](CO[Si](C)(C)C(C)(C)C)[C@@]3(OS(=O)(=O)C=C3NC(=O)N(C(=O)Nc3ccccc3)c3ccccc3)[C@H]2O[Si](C)(C)C(C)(C)C)c(=O)n(C)c1=O |  |  |  |  |  |  |  |  | 15 | 46 | 13 | > 10 |  |  |  |  |  |  |  | 
Cc1cn([C@@H]2O[C@H](CO[Si](C)(C)C(C)(C)C)[C@@]3(OS(=O)(=O)C=C3NC(=O)NC(=O)c3ccccc3)[C@H]2O)c(=O)n(C)c1=O |  |  |  |  |  |  |  |  | > 100 | > 100 | 22 | > 100 |  |  |  |  |  |  |  | 
Cc1cn([C@@H]2O[C@H](CO[Si](C)(C)C(C)(C)C(C)C)[C@@]3(OS(=O)(=O)C=C3NC(=O)NC(=O)c3ccccc3)[C@H]2O[Si](C)(C)C(C)(C)C)c(=O)n(C)c1=O | 1.1 (≈ 1.41 µM) | 0.78 (≈ 1 µM) | 1 (≈ 1.28 µM) | 0.67 (≈ 0.86 µM) | 0.9 (≈ 1.16 µM) | 3.1 (≈ 3.98 µM) | 1.3 (≈ 1.67 µM) | 0.86 (≈ 1.1 µM) | 1.1 | ≥ 100 | > 50 | 1.4 | inactive | 0.66 | inactive | inactive | inactive | 11 | 11 | inactive
